pIC50: −log10 of the molar value. Read-outs that look alike come from different tables or passages of the source.

Experiment [1] concerns the target T1, TNAP (Homo sapiens, UniProt P05186).
T1 sequence (P05186 18-501 limits assumed): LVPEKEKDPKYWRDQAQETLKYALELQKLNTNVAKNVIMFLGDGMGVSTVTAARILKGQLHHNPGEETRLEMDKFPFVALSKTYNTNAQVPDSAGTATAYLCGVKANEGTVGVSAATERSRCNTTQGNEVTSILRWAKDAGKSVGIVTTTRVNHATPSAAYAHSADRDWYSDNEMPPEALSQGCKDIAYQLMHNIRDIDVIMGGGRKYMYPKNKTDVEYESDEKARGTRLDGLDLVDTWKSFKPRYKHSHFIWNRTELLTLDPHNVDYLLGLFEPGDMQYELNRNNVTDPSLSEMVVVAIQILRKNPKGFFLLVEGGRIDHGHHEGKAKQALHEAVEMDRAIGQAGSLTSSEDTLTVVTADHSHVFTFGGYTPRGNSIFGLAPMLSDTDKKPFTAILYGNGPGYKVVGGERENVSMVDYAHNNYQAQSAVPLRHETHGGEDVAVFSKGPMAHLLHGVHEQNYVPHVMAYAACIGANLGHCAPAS
Conditions: ref Fishman and Sie, 1971; Van Belle, 1976; Farley et al., 1980; cited from earlier work.

In experiment [2] the target is T1, TNAP. Type of experiment: biochemical. Conditions: for MOI vs CDP*: mode of inhibition with respect to CDP-star (UC uncompetitive, C competitive); for MOI vs DEA: mode of inhibition with respect to DEA (C competitive, NC non-competitive).
The target in the next experiment is T2, IAP (Homo sapiens, UniProt P09923).
T2 sequence (P09923 20-503 limits assumed): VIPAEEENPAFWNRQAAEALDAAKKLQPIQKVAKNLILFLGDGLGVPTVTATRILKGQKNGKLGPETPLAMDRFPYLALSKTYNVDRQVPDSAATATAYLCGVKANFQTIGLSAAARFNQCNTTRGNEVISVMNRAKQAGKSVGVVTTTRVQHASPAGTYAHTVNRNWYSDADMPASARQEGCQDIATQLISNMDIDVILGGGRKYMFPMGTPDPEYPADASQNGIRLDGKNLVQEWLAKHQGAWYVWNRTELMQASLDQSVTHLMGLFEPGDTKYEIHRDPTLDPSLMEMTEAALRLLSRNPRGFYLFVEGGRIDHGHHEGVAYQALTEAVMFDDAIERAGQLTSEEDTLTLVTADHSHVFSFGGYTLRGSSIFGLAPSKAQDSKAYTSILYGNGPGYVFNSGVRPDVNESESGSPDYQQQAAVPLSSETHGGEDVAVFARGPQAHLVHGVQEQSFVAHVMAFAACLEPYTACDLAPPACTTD
Nature of the experiment: Luminescent IAP selectivity assay. Type of experiment: biochemical. Conditions: read-out: SDCCG panel IC50 IAP, […] CDP-star.

For another experiment, the target named is PLAP (Homo sapiens, UniProt P05187). Nature of the experiment: Luminescent PLAP selectivity assay. Type of experiment: biochemical. Conditions: read-out: SDCCG panel IC50 PLAP, 85 µM CDP-star. An outline of the steps:
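Run as an analogue of the luminescent TNAP assay: CDP-star held at the PLAP Km. The TNAP version used 100 mM DEA-HCl pH 9.8, 1 mM MgCl2 and 20 uM ZnCl2, with luminescence read after 30 min at room temperature. Percent inhibition was computed against negative and positive control wells. Dose-response data were fitted to the Hill equation for IC50, excluding nephelometrically precipitating concentrations.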

Experiment [3] addresses T1, TNAP. Nature of the experiment: Luminescent TNAP assay with CDP-star substrate. Type of experiment: biochemical.
For experiment [4], the target named is T1, TNAP. Nature of the experiment: Colorimetric TNAP assay, pNPP substrate, absorbance at 405 nm. Type of experiment: biochemical. Conditions: colorimetric assays, 1 M DEA, compared with luminescent assay.
The mark [5] stands for this setting: read-out: IC50 SAR-Lumi, dry powder compounds, 100 mM DEA.
Where [6] appears, read: read-out: SDCCG panel IC50 TNAP.

Chain of PLAP (P05187 23-506 limits assumed): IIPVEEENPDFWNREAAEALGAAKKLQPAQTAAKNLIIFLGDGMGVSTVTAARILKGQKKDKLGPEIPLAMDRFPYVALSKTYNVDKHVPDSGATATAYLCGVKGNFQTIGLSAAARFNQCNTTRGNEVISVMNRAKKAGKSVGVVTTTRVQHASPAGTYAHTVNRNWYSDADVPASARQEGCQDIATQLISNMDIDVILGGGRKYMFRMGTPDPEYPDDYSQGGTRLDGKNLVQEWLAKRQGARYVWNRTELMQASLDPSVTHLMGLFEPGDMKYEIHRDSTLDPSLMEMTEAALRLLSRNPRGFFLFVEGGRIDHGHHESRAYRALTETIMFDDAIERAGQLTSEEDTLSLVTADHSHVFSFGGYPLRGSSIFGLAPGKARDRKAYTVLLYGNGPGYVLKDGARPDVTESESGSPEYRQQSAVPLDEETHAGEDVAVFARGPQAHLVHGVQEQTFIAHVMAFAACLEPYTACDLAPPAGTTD

On to `NC(N)=NCCCC[C@H](N)C(=O)O` [L-homoarginine], for which the “Mode of inhibition of TNAP by known inhibitors” value on TNAP [1] was “inhibited uncompetitively”.
The term pIC50 denotes the IC50 on a negative log10 scale, so that one unit is a factor of ten. `O=C(O)c1cc(-c2ccccc2Cl)n[nH]1` [MLS-0005718]: on TNAP [2], the “MOI vs CDP*” value was “competitive with CDP-star”. At TNAP [2], the “MOI vs DEA” value is “competitive mechanism”. The pIC50 on IAP was 4.36; at PLAP, less than 4.00; on TNAP [3] (setting [5]), 6.13; at TNAP [3] (setting [6]), 6.13.
Regarding `COc1ccc(C)cc1S(=O)(=O)Nc1cccnc1` [MLS-0010847], the pIC50 at IAP is less than 4.00; on PLAP, less than 4.00; at TNAP [3] (setting [5]) it was 6.03; on TNAP [3] (setting [6]), 6.03.
Take `COc1ccc(OC)c(S(=O)(=O)Nc2cnc3ccccc3c2)c1` [MLS-0038949]: the pIC50 at PLAP is less than 4.00.
For the compound `O=c1cc(-c2cccc3ccccc23)[nH][nH]1` [MLS-0039961], the “MOI vs CDP*” value on TNAP [2] is “competitive with CDP-star”. The “MOI vs DEA” value on TNAP [2] is “non-competitive”. Besides, the negative-log IC50 (pIC50) at IAP was less than 4.00; on PLAP, less than 4.00; at TNAP [3] (setting [5]) it was 5.34.
With `COc1ccc(OC)c(S(=O)(=O)Nc2ccc(O)c(Sc3ncn[nH]3)c2)c1` [MLS-0043574], the “Activity in the colorimetric assay” value on TNAP [4] was “inactive”.
Consider `O=C1C2CC=CCC2C(=O)N1c1n[nH]c(Cc2ccccc2)n1` (stereo not shown) [MLS-0067142], for which the “MOI vs CDP*” value at TNAP [2] was “competitive with CDP-star”. Further, the “MOI vs DEA” value on TNAP [2] was “competitive mechanism”. For the same compound, the negative logarithm of the IC50 (pIC50) at IAP was 6.27; at PLAP, 5.50; on TNAP [3] (setting [5]) it was 6.73; at TNAP [3] (setting [6]), 6.73.
`c1ccc([C@H]2CN3CCSC3=N2)cc1` [levamisole]: on TNAP [1], the “Mode of inhibition of TNAP by known inhibitors” value is on record as “inhibited uncompetitively”.

The values above are taken from PMC3403534 (Journal of Biomolecular Screening, 2009).
